From ChEMBL document CHEMBL1641412, “Synthesis and 11β hydroxysteroid dehydrogenase 1 inhibition of thiazolidine derivatives with an adamantyl group” (Bioorg Med Chem Lett, 2011) come the findings set out here.

Data set [1] is described as follows: Metabolic stability in human liver microsomes after 30 mins. It counts as ADME, Microsome. To be noted: read-out: Stability.
Data set [2] has as its target T1, 11-beta-hydroxysteroid dehydrogenase type 2 (Homo sapiens) (UniProt P80365).
T1 sequence (whole entry): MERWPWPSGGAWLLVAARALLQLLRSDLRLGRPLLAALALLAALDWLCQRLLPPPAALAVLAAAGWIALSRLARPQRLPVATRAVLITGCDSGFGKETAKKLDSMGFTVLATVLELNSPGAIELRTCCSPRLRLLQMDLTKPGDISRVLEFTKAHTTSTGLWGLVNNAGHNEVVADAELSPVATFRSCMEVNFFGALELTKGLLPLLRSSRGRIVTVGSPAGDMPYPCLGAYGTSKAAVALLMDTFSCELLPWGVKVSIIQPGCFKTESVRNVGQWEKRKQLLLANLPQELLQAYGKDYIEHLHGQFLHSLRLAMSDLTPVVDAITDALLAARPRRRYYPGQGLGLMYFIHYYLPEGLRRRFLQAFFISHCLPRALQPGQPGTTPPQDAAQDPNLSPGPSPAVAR
Briefly: Inhibition of human 11beta-HSD2 expressed in HEK293 cells at 10 uM after 24 hrs by HTRF cortisol assay. The data set is classed as cell-based.

Data set [3] deals with 11-beta-hydroxysteroid dehydrogenase 1 (Homo sapiens, UniProt P28845). Put plainly: Inhibition of human 11beta-HSD1 expressed in CHO cells after 3 hrs by HTRF cortisol assay. It counts as cell-based.
Sequence of 11-beta-hydroxysteroid dehydrogenase 1 (Homo sapiens, UniProt P28845) (P28845 whole entry): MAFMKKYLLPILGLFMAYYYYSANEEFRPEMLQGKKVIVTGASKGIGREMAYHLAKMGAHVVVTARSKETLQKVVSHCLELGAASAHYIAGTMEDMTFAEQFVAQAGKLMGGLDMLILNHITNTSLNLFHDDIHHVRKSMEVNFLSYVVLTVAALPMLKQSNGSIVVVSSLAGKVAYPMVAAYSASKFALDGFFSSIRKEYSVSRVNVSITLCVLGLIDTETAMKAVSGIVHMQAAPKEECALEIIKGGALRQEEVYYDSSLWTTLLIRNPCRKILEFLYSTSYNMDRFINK
In data set [4] the target is 11-beta-hydroxysteroid dehydrogenase 1 (Mus musculus, UniProt P50172). Put plainly: Inhibition of mouse 11beta-HSD1 expressed in CHO cells after 3 hrs by HTRF cortisol assay. The data set is classed as cell-based.
Sequence of 11-beta-hydroxysteroid dehydrogenase 1 (Mus musculus, UniProt P50172) (P50172 whole entry): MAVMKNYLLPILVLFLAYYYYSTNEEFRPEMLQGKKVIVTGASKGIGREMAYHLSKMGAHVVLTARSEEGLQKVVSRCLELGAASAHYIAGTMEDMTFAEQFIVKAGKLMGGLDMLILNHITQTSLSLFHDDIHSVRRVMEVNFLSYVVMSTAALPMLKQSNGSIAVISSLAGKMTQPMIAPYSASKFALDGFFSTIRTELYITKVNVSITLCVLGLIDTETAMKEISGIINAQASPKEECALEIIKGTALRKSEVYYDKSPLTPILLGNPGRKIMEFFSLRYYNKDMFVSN
The nature of data set [5]: Oral bioavailability in po dosed rat. The data set is classed as ADME, organism-based. To be noted: in vivo.
The target in another data set is CYP3A4 (Homo sapiens, UniProt P08684). Briefly: Inhibition of CYP3A4 at 10 uM. The data set is classed as ADME.
Sequence of CYP3A4 (P08684 whole entry): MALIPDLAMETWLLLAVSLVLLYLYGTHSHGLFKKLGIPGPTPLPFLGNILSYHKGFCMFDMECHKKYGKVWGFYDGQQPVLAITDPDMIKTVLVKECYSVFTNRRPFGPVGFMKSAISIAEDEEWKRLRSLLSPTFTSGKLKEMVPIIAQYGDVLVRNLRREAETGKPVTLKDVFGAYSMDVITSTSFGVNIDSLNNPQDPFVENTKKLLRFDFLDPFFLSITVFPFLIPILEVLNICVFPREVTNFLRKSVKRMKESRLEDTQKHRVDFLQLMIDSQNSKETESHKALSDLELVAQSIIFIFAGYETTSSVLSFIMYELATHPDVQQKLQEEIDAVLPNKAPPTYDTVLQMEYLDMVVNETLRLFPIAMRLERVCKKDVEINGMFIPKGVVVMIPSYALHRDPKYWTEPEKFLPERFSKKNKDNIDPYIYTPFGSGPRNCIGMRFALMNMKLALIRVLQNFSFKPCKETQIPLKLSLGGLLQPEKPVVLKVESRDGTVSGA
Data set [6] relates to Mus musculus. Put plainly: Antidiabetic activity in KKAy mouse assessed as reduction of AUC of plasma glucose level at 100 mg/kg, po qd for 18 days by oral glucose tolerance test relative to control. The data set is classed as functional. The arrangement: scale not given: the % may be the effect or the level left.
Data set [7] in a line: AUC (0 to 8 hrs) in po dosed rat. The data set is classed as ADME, organism-based. Details: time < 8 hr, route oral. To be noted: plasma. In short, it runs like this:
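Rats dosed orally; plasma exposure expressed as AUC over 0–8 h.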

Data set [8] deals with Mus musculus. Briefly: In vivo inhibition of 11beta-HSD1 in C57Bl/6 mouse liver assessed as cortisol product at 40 mg/kg, po after 2 hrs by ELISA. The data set is classed as functional. The conditions noted are these: C57Bl/6, 2 h.
Data set [9] relates to Cynomolgus monkey. Briefly: In vivo inhibition of 11beta-HSD1 in cynomolgus monkey lnguinal fat pad assessed as cortisol product at 20 mg/kg, po after 2 hrs by ELISA. It counts as functional. To be noted: Macaca fascicularis.
Data set [10] in a line: Clearance in po dosed rat. It counts as ADME, organism-based. To be noted: in vivo.
For data set [11], the system named is Mus musculus. Put plainly: In vivo inhibition of 11beta-HSD1 in C57/BL6 mouse lnguinal fat pad assessed as cortisol product at 40 mg/kg, po after 2 hrs by ELISA. It counts as functional. The conditions noted are these: C57Bl/6, Fat pad.
The subject of data set [12] is Cynomolgus monkey. Put plainly: In vivo inhibition of 11beta-HSD1 in cynomolgus monkey liver assessed as cortisol product at 20 mg/kg, po after 2 hrs by ELISA. The data set is classed as functional. The conditions noted are these: Macaca fascicularis.
A further data set deals with CYP2D6 (Homo sapiens, UniProt P10635). Put plainly: Inhibition of CYP2D6 at 10 uM. It counts as ADME.
Sequence of CYP2D6 (P10635 whole entry): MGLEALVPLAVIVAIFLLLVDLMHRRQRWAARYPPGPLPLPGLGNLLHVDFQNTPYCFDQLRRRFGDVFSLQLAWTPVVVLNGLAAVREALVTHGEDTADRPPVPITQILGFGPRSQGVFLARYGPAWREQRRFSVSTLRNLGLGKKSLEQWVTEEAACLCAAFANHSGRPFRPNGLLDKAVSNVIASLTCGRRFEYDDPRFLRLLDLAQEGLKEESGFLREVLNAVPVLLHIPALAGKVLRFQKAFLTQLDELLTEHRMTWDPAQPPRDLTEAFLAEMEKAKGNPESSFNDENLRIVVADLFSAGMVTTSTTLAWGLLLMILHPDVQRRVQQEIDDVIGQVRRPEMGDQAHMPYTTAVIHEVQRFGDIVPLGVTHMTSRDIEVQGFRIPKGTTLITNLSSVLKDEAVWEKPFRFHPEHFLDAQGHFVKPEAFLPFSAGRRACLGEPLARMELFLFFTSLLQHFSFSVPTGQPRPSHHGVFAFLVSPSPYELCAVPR
Another data set concerns the target CYP2C19 (Homo sapiens, UniProt P33261). Briefly: Inhibition of CYP2C19 at 10 uM. It counts as ADME.
The next data set has as its target T2, CYP1A2 (Homo sapiens, UniProt P05177).
T2 sequence (P05177 whole entry): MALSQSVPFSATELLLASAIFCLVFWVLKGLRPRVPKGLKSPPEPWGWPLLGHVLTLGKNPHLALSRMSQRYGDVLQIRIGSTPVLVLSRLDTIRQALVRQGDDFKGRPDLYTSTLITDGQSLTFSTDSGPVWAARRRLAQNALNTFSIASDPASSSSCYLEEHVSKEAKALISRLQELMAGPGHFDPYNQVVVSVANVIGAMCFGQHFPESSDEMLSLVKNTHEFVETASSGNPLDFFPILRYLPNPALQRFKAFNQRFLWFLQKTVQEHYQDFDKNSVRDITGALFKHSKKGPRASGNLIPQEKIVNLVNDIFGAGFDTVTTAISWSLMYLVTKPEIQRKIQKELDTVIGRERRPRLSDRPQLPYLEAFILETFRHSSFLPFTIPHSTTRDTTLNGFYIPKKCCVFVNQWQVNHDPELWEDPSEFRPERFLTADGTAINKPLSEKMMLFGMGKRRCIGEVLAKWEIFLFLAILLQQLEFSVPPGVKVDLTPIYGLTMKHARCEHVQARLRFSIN
Briefly: Inhibition of CYP1A2 at 10 uM. The data set is classed as ADME.

In data set [13] the target is Voltage-gated inwardly rectifying potassium channel KCNH2 (Homo sapiens, UniProt Q12809). Put plainly: Binding affinity to human ERG.
Sequence of Voltage-gated inwardly rectifying potassium channel KCNH2 (Q12809 whole entry): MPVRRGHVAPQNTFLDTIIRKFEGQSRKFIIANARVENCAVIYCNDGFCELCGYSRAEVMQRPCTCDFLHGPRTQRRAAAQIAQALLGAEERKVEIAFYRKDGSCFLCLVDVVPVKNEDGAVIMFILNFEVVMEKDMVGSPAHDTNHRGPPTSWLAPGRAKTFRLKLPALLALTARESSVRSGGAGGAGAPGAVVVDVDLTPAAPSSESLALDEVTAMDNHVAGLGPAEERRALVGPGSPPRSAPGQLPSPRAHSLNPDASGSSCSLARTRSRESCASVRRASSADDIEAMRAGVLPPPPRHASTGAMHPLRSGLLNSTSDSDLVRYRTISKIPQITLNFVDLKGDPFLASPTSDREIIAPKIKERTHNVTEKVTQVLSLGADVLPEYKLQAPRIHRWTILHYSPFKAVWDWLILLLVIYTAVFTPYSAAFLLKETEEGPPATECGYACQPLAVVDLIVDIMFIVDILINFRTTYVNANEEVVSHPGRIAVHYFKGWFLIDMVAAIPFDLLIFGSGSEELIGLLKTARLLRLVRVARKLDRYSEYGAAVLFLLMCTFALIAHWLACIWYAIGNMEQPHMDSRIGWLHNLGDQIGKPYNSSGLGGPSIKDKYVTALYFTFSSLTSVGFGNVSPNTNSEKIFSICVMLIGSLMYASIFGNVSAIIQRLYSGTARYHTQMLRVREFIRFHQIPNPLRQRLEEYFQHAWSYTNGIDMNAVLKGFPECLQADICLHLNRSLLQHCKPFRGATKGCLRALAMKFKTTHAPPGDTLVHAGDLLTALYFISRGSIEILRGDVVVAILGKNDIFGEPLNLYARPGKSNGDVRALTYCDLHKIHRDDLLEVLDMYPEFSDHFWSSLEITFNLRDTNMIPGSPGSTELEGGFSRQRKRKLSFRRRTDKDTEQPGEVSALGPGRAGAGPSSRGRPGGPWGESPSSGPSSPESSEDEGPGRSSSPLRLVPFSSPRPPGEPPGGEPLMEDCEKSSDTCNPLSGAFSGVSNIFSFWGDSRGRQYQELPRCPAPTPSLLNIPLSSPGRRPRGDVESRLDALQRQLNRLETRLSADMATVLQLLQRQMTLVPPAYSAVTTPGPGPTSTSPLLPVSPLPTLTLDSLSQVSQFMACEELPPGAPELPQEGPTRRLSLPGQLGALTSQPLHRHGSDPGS
Data set [14] deals with Mus musculus. Put plainly: Antidiabetic activity in KKAy mouse assessed as reduction of non-fasting plasma glucose level at 100 mg/kg, po qd for 18 days relative to control. The data set is classed as functional. The arrangement: scale not given: the % may be the effect or the level left. In short, it runs like this:
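KKAy mice dosed orally at 100 mg/kg for 18 days alongside vehicle-treated controls; non-fasting blood glucose measured after 18 days; n = 7 mice/group, means ± SEM.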

Data set [15] is described as follows: Cmax in po dosed rat. It counts as ADME, organism-based. Details: route oral. The conditions noted are these: in vivo.

Sequence of CYP2C19 (P33261 whole entry): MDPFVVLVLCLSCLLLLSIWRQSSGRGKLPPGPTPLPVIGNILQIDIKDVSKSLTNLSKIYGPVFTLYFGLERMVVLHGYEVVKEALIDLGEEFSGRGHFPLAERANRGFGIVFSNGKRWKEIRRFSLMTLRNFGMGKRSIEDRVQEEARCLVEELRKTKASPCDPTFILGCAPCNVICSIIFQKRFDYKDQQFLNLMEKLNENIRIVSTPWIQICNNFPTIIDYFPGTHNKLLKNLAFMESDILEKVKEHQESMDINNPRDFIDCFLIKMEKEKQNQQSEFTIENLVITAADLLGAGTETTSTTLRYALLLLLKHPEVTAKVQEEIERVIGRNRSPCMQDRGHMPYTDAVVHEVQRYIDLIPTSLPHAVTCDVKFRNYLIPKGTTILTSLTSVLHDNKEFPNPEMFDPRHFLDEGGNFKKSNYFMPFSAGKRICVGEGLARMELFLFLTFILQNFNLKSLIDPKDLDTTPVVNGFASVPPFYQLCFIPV

For `NC(=O)C12CC3CC(C1)C(NC(=O)C1SCCN1S(=O)(=O)c1ccc(Cl)c(Cl)c1)C(C3)C2` (stereo unspecified), in [1], the remaining at 0.5 h stood at 43%. Besides, the inhibition in data set [2] is 47%. Also, the IC50 in data set [3] was 5 nM.

On to `NC(=O)C12CC3CC(C1)C(NC(=O)C1SCCN1S(=O)(=O)c1ccccc1F)C(C3)C2` (stereo in doubt; 8g), for which the IC50 in [3] and in data set [4] was 4 nM each time.

Compound `NC(=O)C12CC3CC(C1)C(NC(=O)C1SCCN1S(=O)(=O)c1ccccc1)C(C3)C2` (stereo unspecified) had a 50% inhibitory concentration (IC50) in data set [4] of 842 nM.

In data set [4], `NC(=O)C12CC3CC(C1)C(NC(=O)C1SCCN1S(=O)(=O)c1ccc(F)cc1)C(C3)C2` (stereo unspecified) came in with a half-inhibitory concentration (IC50) of 27 nM.

Take `NC(=O)C12CC3CC(C1)C(NC(=O)[C@@H]1SCCN1S(=O)(=O)c1ccccc1F)C(C3)C2` (stereo in doubt; 8g (S) (Z)): the IC50 in data set [3] worked out at 38700 nM.

`NC(=O)C12CC3CC(C1)C(NC(=O)C1SCCN1S(=O)(=O)c1ccccc1F)C(C3)C2` (stereo in doubt; 8g (E)) [listing 1 of 2 here] displayed a bioavailability in [5] of 32%. Moreover, the inhibition at 10 µM against CYP3A4 was found to be 21%; against CYP2D6, 0%; against CYP2C19, 25%; at CYP1A2 it was 0%. The figures for the Activity (in the data set on Mus musculus [6]; in [13]; in the data set with Mus musculus [14]) were 18.1%, greater than 100 µM and 28.2%, respectively. For the same compound, the AUC(0-t) at 8 h in [7] was determined as 1110 ng·h/mL. Further, the inhibition in vivo at 40 mg/kg in the data set on Mus musculus [8] was 65%; with Mus musculus [11], 67%. Further, the inhibition in vivo at 20 mg/kg in the data set with Cynomolgus monkey [9] amounted to 62%; in the data set with Cynomolgus monkey [12] it was 57%. In [10], this compound had a CL/F of 48.3 mL/min/kg. Further, the remaining at 0.5 h in data set [1] was found to be 77%. In addition, the IC50 in [3] and in data set [4] was 3 nM in each case.

`Cc1ccc(S(=O)(=O)N2CCSC2C(=O)NC2C3CC4CC2CC(C(N)=O)(C4)C3)cc1` (stereo unspecified) yielded a bioavailability in data set [5] of 16%. Besides, the inhibition at 10 µM on CYP3A4 is 24%; against CYP2D6 it was 0%; against CYP2C19, 21%; at CYP1A2 it was 0%. Also, the inhibition in vivo at 40 mg/kg in the data set with Mus musculus [8] and in the data set with Mus musculus [11] was 51% each time. For the same compound, the CL/F in [10] was 43.3 mL/min/kg. Besides, in data set [1], the remaining at 0.5 h came to 53%. In addition, the inhibition in [2] amounted to 0%. The IC50 came to 8 nM in data set [3] and 57 nM in data set [4]. Besides, the concentration in [15] peaked (Cmax) at 0.65 µg/mL.

The compound `NC(=O)C12CC3CC(C1)C(NC(=O)C1SCCN1S(=O)(=O)c1ccccc1F)C(C3)C2` (mixture of isomers) returned an IC50 in [3] of 4 nM.

For the compound `NC(=O)C12CC3CC(C1)C(NC(=O)C1SCCN1S(=O)(=O)c1ccccc1F)C(C3)C2` (stereo in doubt; 8g (E)) [listing 2 of 2 here], the inhibition in [2] was determined as 0%.

Turning to `COc1ccc(S(=O)(=O)N2CCSC2C(=O)NC2C3CC4CC2CC(C(N)=O)(C4)C3)cc1` (stereo unspecified), inhibition in data set [4] was half-maximal at 171 nM (IC50).

With `NC(=O)C12CC3CC(C1)C(NC(=O)[C@H]1SCCN1S(=O)(=O)c1ccccc1F)C(C3)C2` (stereo in doubt; 8g (R) (E)), the IC50 in data set [3] is 2 nM.

`NC(=O)C12CC3CC(C1)C(NC(=O)C1SCCN1S(=O)(=O)c1cccc(F)c1)C(C3)C2` (stereo unspecified) came in with an IC50 in data set [4] of 76 nM.

`NC(=O)C12CC3CC(C1)C(NC(=O)[C@@H]1SCCN1S(=O)(=O)c1ccccc1F)C(C3)C2` (stereo in doubt; 8g (S) (E)): the IC50 in data set [3] stood at 12 nM.

Compound `NC(=O)C12CC3CC(C1)C(NC(=O)C1SCCN1S(=O)(=O)c1ccccc1F)C(C3)C2` (stereo in doubt; 8g (Z)) yielded an IC50 in data set [3] of 7950 nM.

In turn, `NC(=O)C12CC3CC(C1)C(NC(=O)[C@H]1SCCN1S(=O)(=O)c1ccccc1F)C(C3)C2` (stereo in doubt; 8g (R) (Z)) came in with an IC50 in data set [3] of 1340 nM.
